GPR7 antagonist: GPR7 receptor antagonists, primary screen, cell-based, fluorescence, single concentration; GPR7-expressing cells, fluorescence antagonist assay; Neuropeptides B/W receptor type 1 (Homo sapiens), P48145; 1.1% of 290,000 active; inhibition, % at 4.4 µM; AID 1861, 2009; in the data active means inhibition above about 16%, passing the limit was not always enough;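 further: cells stimulated with the agonist NPW; 0% = agonist with vehicle and 100% = vehicle without agonist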
Target sequence (P48145 whole entry, looked up): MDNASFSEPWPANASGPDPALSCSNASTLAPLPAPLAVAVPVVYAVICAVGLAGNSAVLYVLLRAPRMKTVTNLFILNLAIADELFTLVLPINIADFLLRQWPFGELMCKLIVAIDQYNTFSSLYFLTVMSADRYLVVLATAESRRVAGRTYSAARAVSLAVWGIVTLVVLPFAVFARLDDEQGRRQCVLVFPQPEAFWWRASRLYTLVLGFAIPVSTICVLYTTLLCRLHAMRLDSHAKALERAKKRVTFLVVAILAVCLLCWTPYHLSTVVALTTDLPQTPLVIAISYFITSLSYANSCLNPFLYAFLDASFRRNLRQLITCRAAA
TAAR1 ag: human TAAR1 agonists, primary screen, Fluo-8 calcium fluorescence, CHO RD-HGA16 cells | vehicle wells 0%, saturating PEA agonist 100% | activation, % at 3 µM | 0.99% of 360,000 active | AID 624467, 2012;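 active means activation above the mean activation of all test compounds in the run plus 3 SD, cut at about 38% in these data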
Target sequence (Q96RJ0 whole entry, looked up): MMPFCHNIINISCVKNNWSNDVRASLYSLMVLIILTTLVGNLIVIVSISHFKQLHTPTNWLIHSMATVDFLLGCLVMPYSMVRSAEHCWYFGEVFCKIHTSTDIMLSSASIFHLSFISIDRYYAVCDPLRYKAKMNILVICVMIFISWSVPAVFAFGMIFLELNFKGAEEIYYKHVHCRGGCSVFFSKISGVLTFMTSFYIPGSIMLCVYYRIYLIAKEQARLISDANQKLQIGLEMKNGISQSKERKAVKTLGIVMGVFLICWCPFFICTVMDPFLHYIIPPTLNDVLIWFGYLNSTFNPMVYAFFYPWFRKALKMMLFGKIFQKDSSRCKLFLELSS
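System: CHO-derived RD-HGA16 cells with stable Gα16 and human TAAR1 / Times: 17-24 h plating, Fluo-8 75 min 37 °C, 30 min RT / Technique: calcium-sensitive Fluo-8 signal, excitation 470-495, emission 515-575 nm / Measure: % activation relative to PEA EC100 response / Benchmarks: DMSO and PEA EC100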
TAAR1 antag: human TAAR1 antagonists, primary screen, Fluo-8 calcium fluorescence, CHO RD-HGA16 cells; Trace amine-associated receptor 1 (Homo sapiens), Q96RJ0; antagonist; inhibition, % at 3 µM; 1.5% of 360,000 active; AID 624466, 2012;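 active means inhibition above a per-plate cutoff, the mean inhibition of test compounds on that plate plus 3 SD, cut at about 49% in these data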;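 further: 0% = DMSO plus EC80 beta-PEA response and 100% = DMSO alone without agonist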
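System: CHO RD-HGA16 cells bearing hTAAR1. Reagent: EC80 β-phenethylamine stimulus. Schedule: seeding 17-24 h prior, 75-min 37 °C, 30-min RT dye loading. Signal: Fluo-8 intracellular calcium dye fluorescence, real-time kinetic reads. Read-out: % inhibition from peak post-agonist over basal fluorescence ratio. Benchmarks: vehicle wells and EC80 agonist wells. Replicates: n of 1.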
OX1R antag-1: antagonists of human orexin 1 receptor (OX1R). Orexin/Hypocretin receptor type 1 (Homo sapiens), O43613. OX1R-expressing cells, FRET antagonist read-out. inhibition, % at 6.6 µM. 1.8% of 330,000 active; in the data active means inhibition mostly above about 38%, no sharp cut-off; inactive means mostly below about 40%;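 further: 0% = agonist challenge alone and 100% = reference antagonist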
CHO parental Ca: ATP-evoked calcium signal inhibitors, parental CHO, primary screen, counter-screen for OX1R antagonist project, cell-based, fluorescence, Fluo-8 calcium dye | AID 463079, 2010 | 0.63% of 330,000 active | parental CHO-K1, ATP-induced calcium, Fluo-8 fluorescence | inhibition, % at 5.6 µM;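 active means inhibition above that plate's mean sample inhibition plus 3 SD, cut at about 26% in these data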;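 further: 0% = ATP-challenged DMSO wells and 100% = DMSO wells without ATP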
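Assay system: untransfected parental CHO cell line. Also added: ATP agonist challenge. Dosing: one dose, 5.6 µM nominal. Measured by: Fluo-8 fluorescence. Read-out: % inhibition. Benchmarks: ATP wells versus no-ATP DMSO wells. Repeats: no replicates.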
OX1R antag-2: OX1R (HCRTR1) antagonists, primary screen, fluorescence, CHO/OX1R cells, Fluo-8 calcium, orexin A. Orexin/Hypocretin receptor type 1 (Homo sapiens), O43613. Fluo-8 calcium fluorescence. inhibition, % at 5 µM. 0.43% of 330,000 active. AID 434989, 2010;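 active means inhibition above its plate's threshold, mean inhibition of all tested compounds on the plate plus 3 SD, cut at about 37% in these data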;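 further: 0% = orexin A challenge wells and 100% = SB-334867-A antagonist wells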
TAAR1 nonsel count: nonselective antagonists in TAAR1 counter-screen cells, counter-screen for hTAAR1 antagonist project, cell-based, fluorescence, calcium | shares compounds with TAAR1 antag | counterscreen cell line, antagonist mode | inhibition, % at 3 µM | 77% of 2,400 active | AID 651780, 2012; in the data active means inhibition above about 22%;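 further: CHO-Ga16 host cells stimulated with ATP at an EC80 level; 0% = agonist EC80 plus vehicle and 100% = vehicle without agonist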
TAAR1 ant conf: human TAAR1 antagonists, retest of hits, confirmation, cell-based, fluorescence; AID 651785, 2012; inhibition, % at 3 µM; shares compounds with TAAR1 antag; 40% of 2,400 active; TAAR1-expressing cells, fluorescence antagonist read-out; in the data active means inhibition above about 49%;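 further: CHO-Ga16 host cells challenged with agonist PEA near its EC80; 0% = agonist at EC80 plus vehicle and 100% = vehicle with no agonist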
Ga16 nonsel ag: calcium activation in Ga16-expressing cells, counter-screen for TAAR1 antagonist project, cell-based, fluorescence; shares compounds with TAAR1 antag; agonist counterscreen; activation, % at 3 µM; 18% of 2,400 active; AID 651953, 2012; in the data active means activation above about 12%;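 further: 0% = vehicle wells and 100% = saturating stimulus response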
TAAR1 ag count: TAAR1 activation by candidate antagonists – cell-based, fluorescence, counter-screen for TAAR1 antagonist project; hTAAR1 cell line, agonist mode; 2% of 2,400 active; AID 651955, 2012; shares compounds with TAAR1 antag; activation, % at 3 µM; in the data active means activation above about 37%;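 further: CHO cells stably expressing TAAR1 with calcium dye readout; 0% = DMSO vehicle and 100% = full agonist response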
Starred values were filed as active, the others as inactive; nt = no result shown. Rows were chosen to be rich in hits. Some 4.6% of all compounds tested hit in one or more screens of this group.

SMILES	GPR7 antagonist	TAAR1 ag	TAAR1 antag	OX1R antag-1	CHO parental Ca	OX1R antag-2	TAAR1 nonsel count	TAAR1 ant conf	Ga16 nonsel ag	TAAR1 ag count
OCC1CCCCN1C(=S)Nc1cccc(Cl)c1 (centres undefined)	-6	2	-7	9	-7	-11	nt	nt	nt	nt
Cc1ccc(C(=O)Nc2ccc3cn[nH]c3c2)cc1S(=O)(=O)N1CCOCC1	-12	12	62*	9	-13	-5	31*	46	7	6
COc1ccc(CCNC(=O)c2ccc(Cl)c(S(=O)(=O)N(C)c3ccccc3)c2)cc1	-13	12	57*	3	-2	-2	33*	44	9	3
COc1ccc(-c2cn(Cc3ccc4ccccc4c3)nn2)cc1	-1	30	106*	16	20	0	46*	81*	10	14
CCc1nnc(N/N=C/c2cc(C)c(C)cc2C)n1N	-11	1	13	nt	nt	nt	nt	nt	nt	nt
CC(=O)n1cc([C@H]2C=C(C(=O)N3CCN(Cc4ccccc4)CC3)O[C@@H](OCc3ccc(CO)cc3)C2)c2ccccc21	-14	27	69*	13	-22	-6	35*	46	9	9
COc1ccccc1CNC(=O)COc1cccc(-n2cnnn2)c1	nt	1	0	27	-11	-20	nt	nt	nt	nt
O=C([C@H](Cc1ccccc1)NS(=O)(=O)c1ccc(Cl)cc1)N1CC[C@@]2(O)CCCC[C@H]2C1	1	26	56*	22	-23	-30	24*	46	8	9
CCCCCCn1nc(C(=O)OCC(=O)c2c(N)n(C)c(=O)n(C)c2=O)c2ccccc2c1=O	5	6	78*	16	-15	-22	36*	53*	9	8
COc1ccc(CN(Cc2ccccn2)C(=O)CN2C(=O)C(C)Oc3ccccc32)cc1 (centres undefined)	-9	15	52*	28	-11	-14	29*	49*	11	12
COC(=O)C1=C(C)N(Cc2ccccc2C(F)(F)F)C(=NCc2ccc(OC)cc2)NC1c1cccc(Cl)c1 (centres undefined)	nt	11	-2	nt	nt	nt	nt	nt	nt	nt
OCCNc1nc(Nc2cc(Cl)ccc2OC2CCCC2)nc(N2CCCC2)n1	nt	14	49*	16	-30	-26	22*	27	4	6
O=C(NNC(=O)c1ccccc1Cl)c1ccccc1Cl	-13	2	-1	4	-16	-8	nt	nt	nt	nt
CNc1ncn(-c2c(C)cccc2C)c(=O)n1	nt	1	-14	nt	nt	nt	nt	nt	nt	nt
O=C(Nc1ccc(Cc2ccncc2)cc1)c1ccc(N2CCOCC2)c([N+](=O)[O-])c1	-7	30	95*	9	-4	-19	33*	52*	14*	16
O=C(Cc1ccc(F)cc1)Nc1nc(-c2ccc(F)cc2)cs1	-4	4	82*	12	-5	-3	46*	57*	7	-1
C[C@@H]1CNC(=O)c2c(C(=O)N[C@@H](Cc3c[nH]c4ccccc34)C(=O)OC(C)(C)C)ncn21	nt	12	58*	nt	nt	nt	30*	43	9	12
O=C(Nc1cccc(Cl)c1)N(Cc1nc2ccccc2c(=O)[nH]1)Cc1cccs1	-3	10	51*	15	-13	-34	30*	44	10	12
CCCCc1c(-c2ccccc2F)ncn1CCc1ccccc1OC	nt	20	60*	nt	nt	nt	38*	72*	18*	63*
Cc1cc(SCC(N)=O)nc(SCC(=O)c2ccccc2)n1	9	1	4	28	-7	-16	nt	nt	nt	nt
Cc1cc(NC(=O)c2cccc([N+](=O)[O-])c2)no1	-21	3	-44	11	-10	-16	nt	nt	nt	nt
CN(Cc1ccccc1)C(=O)c1ccc2nc([C@@H]3O[C@H](CO)[C@H](O)[C@H](O)[C@H]3O)[nH]c2c1	nt	1	-23	nt	nt	nt	nt	nt	nt	nt
CC1(c2ccc3c(c2)OCCO3)NC(=O)N(CC(=O)c2ccc[nH]2)C1=O (centres undefined)	nt	7	5	1	0	-10	nt	nt	nt	nt
O=C(CCN1C(=O)C2C3C=CC(C3)C2C1=O)NCCc1ccccc1 (centres undefined)	-4	12	52*	13	-1	-7	8	52*	5	17
Cc1ccc2c(c1)C(=O)C(=O)N2Cc1ccc(Cl)cc1	nt	9	55*	2	-5	-7	21	28	4	-1
O=C1c2c(-c3ccc(Br)cc3)noc2CCN1Cc1cn(-c2ccccc2)nn1	nt	3	-30	nt	nt	nt	nt	nt	nt	nt
CCNC(=O)C(=O)NCCc1ccc(Cl)cc1	-3	7	12	10	-2	10	nt	nt	nt	nt
Cc1ccc2sc(NC(=O)C3CC3)nc2c1C	-3	-1	6	17	3	-15	nt	nt	nt	nt
O=C(Nc1ccc(Nc2cccnc2)cc1)c1c[nH]c2ccccc12	nt	4	23	nt	nt	nt	nt	nt	nt	nt
